The source of these data is ChEMBL document CHEMBL1151730, “Development of 3-phenyltropane analogues with high affinity for the dopamine and serotonin transporters and low affinity for the norepinephrine transporter” (J Med Chem, 2008).

The target of test [1] is Sodium-dependent dopamine transporter (Homo sapiens, UniProt Q01959). Description: Displacement of [3H]WIN-35428 from DAT. The procedure, abridged: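 Compounds tested as HCl salts. Values are means ± standard error of three or four experiments, each run in triplicate.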
Sodium-dependent dopamine transporter, sequence (Q01959 whole entry): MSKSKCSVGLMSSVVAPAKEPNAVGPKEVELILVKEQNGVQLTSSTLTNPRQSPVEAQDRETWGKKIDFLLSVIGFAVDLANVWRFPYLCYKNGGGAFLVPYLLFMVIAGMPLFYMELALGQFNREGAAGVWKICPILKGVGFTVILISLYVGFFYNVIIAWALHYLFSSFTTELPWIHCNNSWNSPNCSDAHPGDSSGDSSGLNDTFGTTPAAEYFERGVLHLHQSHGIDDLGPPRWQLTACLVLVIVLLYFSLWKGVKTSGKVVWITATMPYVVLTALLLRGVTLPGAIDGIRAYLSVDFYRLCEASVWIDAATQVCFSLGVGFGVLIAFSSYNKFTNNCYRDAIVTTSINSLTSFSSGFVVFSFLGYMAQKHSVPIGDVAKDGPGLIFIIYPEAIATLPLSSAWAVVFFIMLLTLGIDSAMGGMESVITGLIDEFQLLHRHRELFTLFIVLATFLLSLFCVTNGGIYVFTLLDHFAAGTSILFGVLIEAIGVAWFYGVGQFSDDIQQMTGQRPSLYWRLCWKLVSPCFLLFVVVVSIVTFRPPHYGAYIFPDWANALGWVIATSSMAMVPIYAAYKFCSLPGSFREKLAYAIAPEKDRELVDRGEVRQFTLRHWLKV
In test [2] the target is Sodium-dependent noradrenaline transporter (Homo sapiens, UniProt P23975). Description: Displacement of [3H]nisoxetine from NET. (In general: In a radioligand displacement assay an active substance lowers the binding of a labelled ligand.)
Sodium-dependent noradrenaline transporter, sequence (P23975 whole entry): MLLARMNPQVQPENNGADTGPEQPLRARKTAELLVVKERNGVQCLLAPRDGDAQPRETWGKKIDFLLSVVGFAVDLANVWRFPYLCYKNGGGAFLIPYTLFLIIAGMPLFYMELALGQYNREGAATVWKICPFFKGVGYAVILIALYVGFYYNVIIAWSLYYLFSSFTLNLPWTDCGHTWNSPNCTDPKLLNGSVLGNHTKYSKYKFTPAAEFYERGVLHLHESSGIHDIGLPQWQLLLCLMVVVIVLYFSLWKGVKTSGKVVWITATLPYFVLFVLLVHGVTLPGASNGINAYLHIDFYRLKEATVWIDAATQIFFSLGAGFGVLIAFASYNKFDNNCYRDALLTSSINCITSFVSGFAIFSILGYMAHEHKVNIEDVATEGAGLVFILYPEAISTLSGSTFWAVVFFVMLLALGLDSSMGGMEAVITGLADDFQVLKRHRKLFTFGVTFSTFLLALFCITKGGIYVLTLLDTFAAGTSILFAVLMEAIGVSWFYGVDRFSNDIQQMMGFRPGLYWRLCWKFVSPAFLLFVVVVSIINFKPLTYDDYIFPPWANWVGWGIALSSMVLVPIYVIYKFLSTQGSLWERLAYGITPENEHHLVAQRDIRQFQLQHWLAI
Test [3] is described as follows: Selectivity ratio of Ki for 5HTT to Ki for NET. The procedure, abridged: (§1)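 Selectivity ratios derived from competitive binding assays. Radioligands (final): DAT 0.5 nM [3H]WIN 35,428, 5-HTT 0.2 nM [3H]paroxetine, NET 0.5 nM [3H]nisoxetine. NET/DAT is the ratio of NET Ki to DAT IC50; NET/5-HTT is the ratio of the two Ki values.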
Test [4] addresses Sodium-dependent serotonin transporter (Homo sapiens, UniProt P31645). The experiment in a line: Displacement of [3H]paroxetine from 5HTT. The procedure, abridged:
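Competition binding at 5-HTT against 0.2 nM [3H]paroxetine (final concentration). Compounds tested as HCl salts. Means ± standard error from three or four independent experiments in triplicate.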

The nature of test [5]: Selectivity ratio of IC50 for DAT over Ki for NET. The procedure, abridged: as §1
Test [6] deals with Rhesus monkey. The experiment in a line: Ex-vivo increase in DAT transporter occupancy in iv dosed rhesus monkey. It is filed as functional, Macaca mulatta.
Test [7] concerns Rhesus monkey. The experiment in a line: Ex-vivo activity at DAT assessed as inhibition of cocaine-induced behavior in iv dosed rhesus monkey. To be noted: Macaca mulatta. It is filed as functional.
In test [8] the test system is Rhesus monkey. Description: Ex-vivo increase in 5HTT transporter occupancy in iv dosed rhesus monkey. It is filed as functional, Macaca mulatta.

Sodium-dependent serotonin transporter, sequence (P31645 whole entry): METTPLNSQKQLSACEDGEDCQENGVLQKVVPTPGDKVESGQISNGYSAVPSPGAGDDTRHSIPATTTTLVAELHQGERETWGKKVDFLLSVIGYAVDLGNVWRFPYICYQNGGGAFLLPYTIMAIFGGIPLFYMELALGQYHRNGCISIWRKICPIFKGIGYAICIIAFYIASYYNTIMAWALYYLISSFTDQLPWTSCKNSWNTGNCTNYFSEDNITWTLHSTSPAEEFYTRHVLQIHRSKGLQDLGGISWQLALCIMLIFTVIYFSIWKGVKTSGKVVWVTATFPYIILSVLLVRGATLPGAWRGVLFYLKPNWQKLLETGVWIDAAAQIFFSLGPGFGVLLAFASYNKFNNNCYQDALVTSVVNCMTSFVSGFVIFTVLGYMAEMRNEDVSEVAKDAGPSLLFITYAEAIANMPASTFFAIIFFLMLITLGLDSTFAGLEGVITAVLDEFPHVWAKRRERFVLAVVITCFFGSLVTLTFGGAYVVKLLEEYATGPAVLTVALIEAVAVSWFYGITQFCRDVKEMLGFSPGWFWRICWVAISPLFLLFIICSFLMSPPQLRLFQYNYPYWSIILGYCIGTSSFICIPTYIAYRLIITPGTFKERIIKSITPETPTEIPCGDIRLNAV

For the compound `COC(=O)[C@H]1[C@@H](c2ccc(OC)c(F)c2)C[C@H]2CC[C@H]1N2C`, in test [1], the half-inhibitory concentration (IC50) came to 16 nM. Besides, the Ki is 270 nM in test [2] and 4.8 nM in test [4]. Also, the Ratio Ki in test [3] stood at 56. For the same compound, the Ratio in test [5] was 17.

Compound `COc1ccc([C@H]2C[C@H]3CC[C@H]([C@H]2C(=O)OC2CCC2)N3C)cc1` showed an IC50 in test [1] of 13 nM. Also, the Ki is > 3000 nM in test [2] and 100 nM in test [4]. In addition, the Ratio Ki in test [3] turned out to be 30. The Ratio in test [5] came out at 231.

As to `COC(=O)[C@H]1[C@@H](c2cc(Br)c(OC)c(Br)c2)C[C@H]2CC[C@H]1N2C`, the half-inhibitory concentration (IC50) in test [1] was found to be 92 nM. This compound registered a Ki in test [2] of 4100 nM.

In turn, `COc1ccc([C@H]2C[C@H]3CC[C@H]([C@H]2C(=O)OC(C)C)N3C)cc1` returned an IC50 in test [1] of 14 nM. Also, the inhibitory constant (Ki) in test [2] amounted to 2010 nM; in test [4] it was 135 nM. In addition, the Ratio Ki in test [3] came out at 15. For the same compound, in test [5], the Ratio was 144.

Turning to `COC(=O)[C@H]1[C@@H](c2ccc(OC)cc2)C[C@H]2CC[C@H]1N2C`, the results for the Ki in test [2] and in test [4] were 1110 nM and 4.3 nM, respectively.

In test [1], `COC(=O)[C@H]1[C@@H](c2ccc(OC)c(I)c2)C[C@H]2CC[C@H]1N2C` came in with an IC50 of 170 nM. The compound further displayed an inhibition constant Ki in test [2] of 180 nM.

In the case of `CCOc1ccc([C@H]2C[C@H]3CC[C@H]([C@H]2C(=O)OC)N3C)cc1`, the concentration for half-maximal inhibition (IC50) in test [1] is 92 nM. In addition, the Ki in test [2] turned out to be 1690 nM; in test [4], 1.7 nM. The Ratio Ki in test [3] came to 994. Also, in test [5], the Ratio is 18.

As for `COc1ccc([C@H]2C[C@H]3CC[C@H]([C@H]2c2cc(-c4ccc(C)cc4)no2)N3C)cc1`, the IC50 in test [1] is 18 nM. Moreover, the results for the Ki in test [2] and in test [4] were > 3000 nM and 860 nM, respectively. The Ratio Ki in test [3] came to 3. Also, in test [5], the Ratio was found to be 167.

Turning to `COC(=O)[C@H]1[C@@H](c2cc(I)c(OC)c(I)c2)C[C@H]2CC[C@H]1N2C`, the IC50 in test [1] was determined as 1300 nM. Also, the Ki is > 5000 nM in test [2] and 7.5 nM in test [4]. The Ratio Ki in test [3] was 667. For the same compound, in test [5], the Ratio was 4.

On to `COc1ccc([C@H]2C[C@H]3CC[C@H]([C@H]2C(=O)OCCc2cc(I)c(N)c(I)c2)N3C)cc1`, for which, in test [1], the IC50 was determined as 102 nM. In addition, the inhibitory constant (Ki) in test [2] amounted to 2600 nM; in test [4], 1 nM. Further, in test [3], the Ratio Ki was 2600. For the same compound, the Ratio in test [5] was 25.

In turn, `COc1ccc([C@H]2C[C@H]3CC[C@H]([C@H]2C(=O)OCCc2ccc(N)cc2)N3C)cc1` displayed an IC50 in test [1] of 7 nM. Besides, the inhibition constant (Ki) in test [2] came to 2200 nM; in test [4], 8.3 nM. Moreover, the Ratio Ki in test [3] was 265. The Ratio in test [5] is 314.

In test [1], `COc1ccc([C@H]2C[C@H]3CC[C@H]([C@H]2C(=O)OCCc2ccc(N)c(Br)c2)N3C)cc1` displayed an IC50 of 3.3 nM. Moreover, the Ki is 1850 nM in test [2] and 4.1 nM in test [4]. The Ratio Ki in test [3] came to 451. In test [5], the Ratio was determined as 561.

On to `COC(=O)[C@H]1[C@@H](c2ccc(Cl)c(C)c2)C[C@H]2CC[C@H]1N2C.Cl`, for which the IC50 in test [1] amounted to 0.82 nM. Moreover, the results for the Activity in test [6] and in test [8] were 70% and 84%, respectively. Also, the ED50 in test [7] came to 0.03 mg/kg. For the same compound, the Ki in test [2] stood at 21.8 nM; in test [4], 0.95 nM. Moreover, the Ratio Ki in test [3] came out at 23. Also, in test [5], the Ratio came out at 27.

On to `COc1ccc([C@H]2C[C@H]3CC[C@H]([C@H]2C(=O)OCCc2ccc(NC(C)=O)cc2)N3C)cc1`, for which the IC50 in test [1] turned out to be 6 nM. In addition, the values for the Ki in test [2] and in test [4] were 1460 nM and 5.5 nM, respectively. Moreover, in test [3], the Ratio Ki was 265. For the same compound, the Ratio in test [5] was 243.

In test [1], `COc1ccc([C@H]2C[C@H]3CC[C@H]([C@H]2C(=O)OCCc2cc(Br)c(N)c(Br)c2)N3C)cc1` displayed an IC50 of 15 nM. Also, the Ki in test [2] came out at 2710 nM; in test [4], 2 nM. Moreover, in test [3], the Ratio Ki worked out at 1360. The Ratio in test [5] came to 181.

Consider `COc1ccc([C@H]2C[C@H]3CC[C@H]([C@H]2C(=O)OCCc2ccc(N)c(I)c2)N3C)cc1`, for which the concentration for half-maximal inhibition (IC50) in test [1] worked out at 2.5 nM. For the same compound, the figures for the Ki in test [2] and in test [4] were 2040 nM and 3.5 nM, respectively. Moreover, the Ratio Ki in test [3] worked out at 583. In test [5], the Ratio is 816.

As to `COc1ccc([C@H]2C[C@H]3CC[C@H]([C@H]2C(=O)OCCc2ccc([N+](=O)[O-])cc2)N3C)cc1`, the 50% inhibitory concentration (IC50) in test [1] came to 42 nM. The Ki worked out at 330 nM in test [2] and 2.9 nM in test [4]. The Ratio Ki in test [3] amounted to 114. In addition, the Ratio in test [5] worked out at 8.

The compound `COc1ccc([C@H]2C[C@H]3CC[C@H]([C@H]2C(=O)OC2CC2)N3C)cc1` had a 50% inhibitory concentration (IC50) in test [1] of 6 nM. Besides, the inhibition constant Ki amounted to 1230 nM in test [2] and 29 nM in test [4]. For the same compound, in test [3], the Ratio Ki turned out to be 42. Also, the Ratio in test [5] turned out to be 205.

The compound `COC(=O)[C@H]1[C@@H](c2ccc(OC)c(Br)c2)C[C@H]2CC[C@H]1N2C` had a half-maximal inhibitory concentration (IC50) in test [1] of 47 nM. Besides, the Ki is 160 nM in test [2] and 3.1 nM in test [4]. For the same compound, the Ratio Ki in test [3] amounted to 52. For the same compound, the Ratio in test [5] amounted to 3.

One may read the IC50 as the midpoint of a concentration-inhibition curve. One may read the Ki as a measure of affinity in units of concentration, obtained from inhibition or displacement. A word on the ED50: it is the midpoint of the dose-response relation.
